In ChEMBL document CHEMBL5653623 (J Pharmacol Exp Ther, 2015):
Calls of active or inactive are those of the source. The rule behind the calls is not given here.

What was measured:
[1] = test system: Mus musculus; assay: Effect on behavioral phenotype in 11 weeks old MitoPark mouse assessed as decreased rearing behavior at 30 mg/kg/day administered for 6 weeks and measured after 60 mins; format: functional, organism-based
In short: (§1)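 MitoPark mice, 5 weeks old, were allocated by baseline 60-min LMA to untreated diet or diet targeting 30 mg/kg/day (reformulated every 3 weeks). Wild-type littermates received vehicle diet. Body weight and food intake were recorded weekly. 60-min LMA (distance, rearing) was run at 8, 11, 14 and 17 weeks of age.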

[2] = test system: Mus musculus; assay: Effect on behavioral changes in 8 weeks old MitoPark mouse striatum assessed as HVA level at 30 mg/kg/day administered for 3 weeks by HPLC analysis; format: functional
In short: (§2)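 Striatum from MitoPark mice on diet targeting 30 mg/kg/day or vehicle diet (wild-type littermate controls) was homogenized by sonication in 0.1 M acid at 0.1 g/mL. Samples were held 60 min at 4 °C and centrifuged. Dopamine, DOPAC and HVA were measured by HPLC with electrochemical detection against a 3,4-DHBA internal standard and standard curves. Mean ± SEM.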

[3] = Unbound brain concentration in C57Bl/6 mouse at 1 mg/kg, po administered for 1 hr; format: ADME, organism-based; settings: in vivo
[4] = MRT in C57Bl/6 mouse at 2 mg/kg, iv measured after 480 mins by LC-MS/MS analysis; format: ADME, organism-based; settings: in vivo
In short: (§3)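 Male C57Bl/6 mice (20-25 g) given a single IV dose (2 mg/kg) or oral dose (10 mg/kg). Blood was sampled at 5, 15, 30, 60, 120, 240, 360 and 480 min and plasma prepared by centrifugation. Plasma drug levels were measured by LC/MS/MS. Values are mean (CV%), N=3.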

[5] = molecular target: Dual specificity protein kinase CLK4 (Homo sapiens, UniProt Q9HAZ1); assay: Inhibition of CLK4 (unknown origin)
Sequence of Dual specificity protein kinase CLK4 (Q9HAZ1 whole entry): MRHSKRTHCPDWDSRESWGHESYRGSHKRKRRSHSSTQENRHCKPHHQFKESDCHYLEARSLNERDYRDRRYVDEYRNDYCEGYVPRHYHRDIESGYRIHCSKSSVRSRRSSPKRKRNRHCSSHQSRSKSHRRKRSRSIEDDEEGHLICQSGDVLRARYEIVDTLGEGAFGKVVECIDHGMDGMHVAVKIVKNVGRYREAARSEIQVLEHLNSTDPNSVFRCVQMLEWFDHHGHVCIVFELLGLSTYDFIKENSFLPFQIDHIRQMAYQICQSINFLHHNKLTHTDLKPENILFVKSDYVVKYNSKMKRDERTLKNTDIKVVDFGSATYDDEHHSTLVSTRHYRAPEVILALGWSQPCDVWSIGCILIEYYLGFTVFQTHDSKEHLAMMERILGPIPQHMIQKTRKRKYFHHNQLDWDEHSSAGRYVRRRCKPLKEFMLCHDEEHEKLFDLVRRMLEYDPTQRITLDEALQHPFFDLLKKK

[6] = test system: Mus musculus; assay: Effect on behavioral changes in 14 weeks old MitoPark mouse striatum assessed as HVA level at 30 mg/kg/day by HPLC analysis; format: functional; in short: as §2
[7] = Unbound brain concentration in C57Bl/6 mouse at 100 mg/kg, po administered for 1 hr; format: ADME, organism-based; settings: in vivo
[8] = molecular target: Leucine-rich repeat serine/threonine-protein kinase 2 (Mus musculus) (UniProt Q5S006); assay: In vivo inhibition of LRRK2 in C57Bl/6 mouse kidney assessed as total LRRK2 protein level administered for 11 days and measured after 4 hrs by Western blotting analysis; format: functional, organism-based; settings: dose 3-120 mg/kg, time 11.0 day
Sequence of Leucine-rich repeat serine/threonine-protein kinase 2 (Mus musculus) (Q5S006 whole entry): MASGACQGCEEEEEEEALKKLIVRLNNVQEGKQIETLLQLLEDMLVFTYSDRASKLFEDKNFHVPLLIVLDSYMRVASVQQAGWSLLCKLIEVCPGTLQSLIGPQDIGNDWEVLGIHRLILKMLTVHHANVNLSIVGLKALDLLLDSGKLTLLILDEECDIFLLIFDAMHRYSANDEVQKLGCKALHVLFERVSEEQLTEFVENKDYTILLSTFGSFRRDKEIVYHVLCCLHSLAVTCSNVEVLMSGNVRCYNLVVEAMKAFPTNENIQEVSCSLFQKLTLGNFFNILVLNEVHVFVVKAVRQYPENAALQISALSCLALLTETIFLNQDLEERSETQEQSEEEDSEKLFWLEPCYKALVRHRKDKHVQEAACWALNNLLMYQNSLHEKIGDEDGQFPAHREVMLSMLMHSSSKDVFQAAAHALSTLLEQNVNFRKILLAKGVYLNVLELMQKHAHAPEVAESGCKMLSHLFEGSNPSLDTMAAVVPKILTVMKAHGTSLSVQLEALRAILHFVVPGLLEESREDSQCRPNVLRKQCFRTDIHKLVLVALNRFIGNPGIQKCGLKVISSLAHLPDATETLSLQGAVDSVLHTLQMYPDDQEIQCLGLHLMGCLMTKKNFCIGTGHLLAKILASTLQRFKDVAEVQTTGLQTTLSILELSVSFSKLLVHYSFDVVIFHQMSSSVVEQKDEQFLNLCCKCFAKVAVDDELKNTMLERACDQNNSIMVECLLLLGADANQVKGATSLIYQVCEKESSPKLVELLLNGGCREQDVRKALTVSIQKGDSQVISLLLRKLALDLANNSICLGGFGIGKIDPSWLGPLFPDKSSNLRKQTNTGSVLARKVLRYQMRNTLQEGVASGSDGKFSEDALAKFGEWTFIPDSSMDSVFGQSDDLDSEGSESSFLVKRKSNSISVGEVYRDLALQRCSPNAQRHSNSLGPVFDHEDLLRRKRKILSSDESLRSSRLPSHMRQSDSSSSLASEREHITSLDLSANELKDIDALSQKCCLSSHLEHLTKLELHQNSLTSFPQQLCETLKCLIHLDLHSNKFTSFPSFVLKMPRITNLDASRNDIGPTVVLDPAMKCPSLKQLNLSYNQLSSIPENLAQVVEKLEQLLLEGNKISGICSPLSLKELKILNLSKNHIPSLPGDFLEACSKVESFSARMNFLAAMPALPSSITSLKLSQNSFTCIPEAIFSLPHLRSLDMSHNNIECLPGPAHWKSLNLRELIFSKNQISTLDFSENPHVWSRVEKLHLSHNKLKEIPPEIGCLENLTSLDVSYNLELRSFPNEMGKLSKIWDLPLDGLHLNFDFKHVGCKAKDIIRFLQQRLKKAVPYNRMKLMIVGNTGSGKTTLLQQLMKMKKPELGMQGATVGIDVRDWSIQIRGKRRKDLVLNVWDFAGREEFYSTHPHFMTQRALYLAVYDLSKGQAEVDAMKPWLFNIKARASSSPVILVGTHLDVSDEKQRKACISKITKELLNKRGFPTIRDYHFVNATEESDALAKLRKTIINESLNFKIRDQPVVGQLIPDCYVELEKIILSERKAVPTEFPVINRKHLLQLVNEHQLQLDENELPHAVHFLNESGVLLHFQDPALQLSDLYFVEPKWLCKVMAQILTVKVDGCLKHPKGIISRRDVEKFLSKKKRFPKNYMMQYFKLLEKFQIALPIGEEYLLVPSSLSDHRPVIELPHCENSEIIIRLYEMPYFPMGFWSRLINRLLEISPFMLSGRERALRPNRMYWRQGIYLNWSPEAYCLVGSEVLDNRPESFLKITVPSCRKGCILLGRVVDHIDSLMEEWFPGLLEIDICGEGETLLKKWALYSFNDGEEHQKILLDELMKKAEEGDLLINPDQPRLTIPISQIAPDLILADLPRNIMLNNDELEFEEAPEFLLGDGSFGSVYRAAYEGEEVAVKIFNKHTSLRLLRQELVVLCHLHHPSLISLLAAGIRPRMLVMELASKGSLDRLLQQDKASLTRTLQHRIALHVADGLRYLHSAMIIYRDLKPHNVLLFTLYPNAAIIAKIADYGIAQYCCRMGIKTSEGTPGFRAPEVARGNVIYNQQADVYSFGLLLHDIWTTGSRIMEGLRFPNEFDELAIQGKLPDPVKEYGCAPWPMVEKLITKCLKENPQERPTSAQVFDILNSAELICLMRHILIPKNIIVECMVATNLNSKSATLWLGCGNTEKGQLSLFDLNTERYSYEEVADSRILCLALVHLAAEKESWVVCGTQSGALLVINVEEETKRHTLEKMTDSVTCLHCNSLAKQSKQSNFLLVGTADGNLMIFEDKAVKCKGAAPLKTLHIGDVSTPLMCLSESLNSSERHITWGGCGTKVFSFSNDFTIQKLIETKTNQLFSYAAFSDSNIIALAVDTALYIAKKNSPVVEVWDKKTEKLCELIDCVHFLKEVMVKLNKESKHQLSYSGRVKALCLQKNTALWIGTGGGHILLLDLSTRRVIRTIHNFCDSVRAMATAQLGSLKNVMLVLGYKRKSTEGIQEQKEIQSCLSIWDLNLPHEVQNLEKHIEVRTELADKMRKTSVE
In short: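 Same 11-day in-diet design in male C57Bl/6 mice: 3-120 mg/kg/day or untreated diet, killed 4, 8 or 24 h after dark-cycle onset, n = 5 per group. Kidneys dissected for Western blot of pSer935 and total LRRK2, with total LRRK2 detected by MJFF-2 antibody.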

[9] = molecular target: Mitogen-activated protein kinase kinase kinase 14 (Homo sapiens, UniProt Q99558); assay: Inhibition of MAP3K14 (unknown origin)
Sequence of Mitogen-activated protein kinase kinase kinase 14 (Q99558 whole entry): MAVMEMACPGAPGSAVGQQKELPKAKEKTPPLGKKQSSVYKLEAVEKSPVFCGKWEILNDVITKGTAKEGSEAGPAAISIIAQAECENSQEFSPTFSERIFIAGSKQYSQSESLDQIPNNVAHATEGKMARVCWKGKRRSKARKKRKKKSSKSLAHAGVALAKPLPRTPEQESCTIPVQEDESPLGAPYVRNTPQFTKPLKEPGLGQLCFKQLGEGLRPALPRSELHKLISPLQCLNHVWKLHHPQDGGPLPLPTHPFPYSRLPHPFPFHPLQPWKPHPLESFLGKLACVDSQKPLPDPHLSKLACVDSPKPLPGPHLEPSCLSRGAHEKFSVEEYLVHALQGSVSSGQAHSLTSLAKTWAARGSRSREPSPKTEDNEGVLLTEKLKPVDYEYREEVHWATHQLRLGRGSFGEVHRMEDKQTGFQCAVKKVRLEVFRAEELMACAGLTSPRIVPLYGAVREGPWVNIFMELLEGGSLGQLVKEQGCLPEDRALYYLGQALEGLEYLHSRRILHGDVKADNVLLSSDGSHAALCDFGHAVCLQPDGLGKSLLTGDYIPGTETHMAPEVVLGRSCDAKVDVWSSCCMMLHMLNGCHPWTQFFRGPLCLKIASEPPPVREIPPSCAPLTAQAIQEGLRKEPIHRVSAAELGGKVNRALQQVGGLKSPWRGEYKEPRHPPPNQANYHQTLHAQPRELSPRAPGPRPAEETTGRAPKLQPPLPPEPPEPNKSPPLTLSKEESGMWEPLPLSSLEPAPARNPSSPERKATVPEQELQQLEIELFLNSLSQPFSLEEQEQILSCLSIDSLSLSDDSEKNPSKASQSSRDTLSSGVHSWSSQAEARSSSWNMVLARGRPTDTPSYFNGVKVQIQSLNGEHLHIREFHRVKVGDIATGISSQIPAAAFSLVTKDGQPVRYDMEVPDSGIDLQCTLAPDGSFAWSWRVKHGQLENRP

[10] = molecular target: Leucine-rich repeat serine/threonine-protein kinase 2 (Mus musculus) (UniProt Q5S006); assay: In vivo inhibition of LRRK2 in 20 weeks old MitoPark mouse kidney assessed as reduction in pSer935 LRRK2 level at 30 mg/kg/day administered for 15 weeks by Western blotting analysis; format: functional, organism-based
In short: (§4)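 MitoPark mice on drug-containing diet targeted to 30 mg/kg/day from 5 weeks of age, with the diet reformulated every 3 weeks to hold the target. Untreated-diet MitoPark and wild-type littermate controls. Killed by CO2 at 20 weeks of age. Lung and kidney taken from 5 mice per group for pSer935 and total LRRK2 immunoblots.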

[11] = test system: Mus musculus; assay: Effect on food intake in MitoPark mouse at 30 mg/kg administered for 15 weeks; format: functional, organism-based; in short: as §1
[12] = molecular target: Leucine-rich repeat serine/threonine-protein kinase 2 (Mus musculus) (UniProt Q5S006); assay: In vivo inhibition of LRRK2 in C57Bl/6 mouse brain assessed as total LRRK2 protein level at 3 to 120 mg/kg administered for 11 days and measured for 4 to 24 hrs by Western blotting analysis; format: functional, organism-based; settings: dose 3-120 mg/kg, time 11.0 day
In short: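 Male C57Bl/6 mice, singly housed on a reversed light cycle. Fed drug diet targeted to 3, 10, 30, 60 or 120 mg/kg/day (assuming 3 g/day intake), or untreated diet, for 11 days. Killed 4, 8 or 24 h after dark-cycle onset, n = 5 per group. Cortex immunoblotted for pSer935/total LRRK2 and total LRRK2/GAPDH. Total LRRK2 detected with MJFF2 antibody.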

[13] = test system: Mus musculus; assay: Effect on behavioral changes in 8 weeks old MitoPark mouse striatum assessed as dopamine level at 30 mg/kg/day administered for 3 weeks by HPLC analysis; format: functional; in short: as §2
[14] = Oral biavailability in C57Bl/6 mouse at 10 mg/kg measured after 480 mins by LC-MS/MS analysis; format: ADME, organism-based; settings: in vivo; in short: as §3
[15] = test system: Mus musculus; assay: Effect on behavioral changes in 8 weeks old MitoPark mouse striatum assessed as DOPAC level at 30 mg/kg/day administered for 3 weeks by HPLC analysis; format: functional; in short: as §2
[16] = test system: Mus musculus; assay: Effect on body weight in MitoPark mouse at 30 mg/kg administered for 15 weeks; format: functional, organism-based; in short: as §1
[17] = Unbound brain concentration in C57Bl/6 mouse at 30 mg/kg, po administered for 1 hr; format: ADME, organism-based; settings: in vivo
[18] = Unbound brain concentration in C57Bl/6 mouse at 3 mg/kg, po administered for 1 hr; format: ADME, organism-based; settings: in vivo
[19] = AUC in C57Bl/6 mouse at 2 mg/kg, iv measured after 480 mins by LC-MS/MS analysis; format: ADME, organism-based; settings: in vivo; in short: as §3
[20] = test system: Mus musculus; assay: Effect on behavioral phenotype in 11 weeks old MitoPark mouse assessed as decreased locomotor activity at 30 mg/kg/day administered for 6 weeks and measured after 60 mins truScan photo beam activity system analysis; format: functional, organism-based; in short: as §1
[21] = MRT in C57Bl/6 mouse at 10 mg/kg, po measured after 480 mins by LC-MS/MS analysis; format: ADME, organism-based; settings: in vivo; in short: as §3
[22] = molecular target: Leucine-rich repeat serine/threonine-protein kinase 2 (Mus musculus) (UniProt Q5S006); assay: In vivo inhibition of LRRK2 in 20 weeks old MitoPark mouse lung assessed as reduction in pSer935 LRRK2 level at 30 mg/kg/day administered for 15 weeks by Western blotting analysis; format: functional, organism-based; in short: as §4
[23] = Unbound brain concentration in C57Bl/6 mouse administered for 11 days and measured after 24 hrs; format: ADME, tissue-based; settings: in vivo, 264 h, time 11 day
In short: (§5)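 Male C57Bl/6 mice, singly housed on a reversed 12 h light cycle, were fed diet formulated to give 3, 10, 30, 60 or 120 mg/kg/day (assumes 3 g/day intake) or untreated diet for 11 days. Body weight and food intake were monitored. Spontaneous locomotion and rearing were recorded over 60 min. On day 11, mice were euthanized 4, 8 or 24 h after dark onset and plasma and brain drug levels measured; n = 5 per group.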

[24] = molecular target: Sodium-dependent noradrenaline transporter (Homo sapiens, UniProt P23975); assay: Inhibition of norepinephrine transporter (unknown origin)
Sequence of Sodium-dependent noradrenaline transporter (P23975 whole entry): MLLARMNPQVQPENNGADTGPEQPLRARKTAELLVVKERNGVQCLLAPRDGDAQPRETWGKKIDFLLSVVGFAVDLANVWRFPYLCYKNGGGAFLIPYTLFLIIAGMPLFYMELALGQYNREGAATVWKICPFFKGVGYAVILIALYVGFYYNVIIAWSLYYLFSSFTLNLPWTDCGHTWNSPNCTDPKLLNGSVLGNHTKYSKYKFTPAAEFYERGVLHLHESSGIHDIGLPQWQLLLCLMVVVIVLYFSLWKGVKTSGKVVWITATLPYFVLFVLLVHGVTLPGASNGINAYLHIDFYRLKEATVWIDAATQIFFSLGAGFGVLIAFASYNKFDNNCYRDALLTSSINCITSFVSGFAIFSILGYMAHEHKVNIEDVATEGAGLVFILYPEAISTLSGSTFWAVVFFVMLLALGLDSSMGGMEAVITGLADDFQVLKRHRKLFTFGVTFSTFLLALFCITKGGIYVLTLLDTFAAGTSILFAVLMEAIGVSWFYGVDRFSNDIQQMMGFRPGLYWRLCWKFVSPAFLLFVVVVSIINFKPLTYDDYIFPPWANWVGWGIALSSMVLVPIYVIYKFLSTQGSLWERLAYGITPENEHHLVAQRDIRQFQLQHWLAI
In short: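 Radioligand binding selectivity screen was run at 10 μM, mean of three determinations. Where inhibition exceeded 50%, full concentration-displacement curves were run in triplicate and IC50 was obtained by nonlinear least-squares regression.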

[25] = test system: Mus musculus; assay: Effect on behavioral phenotype in 8 weeks old MitoPark mouse assessed as locomotor activity at 30 mg/kg/day administered for 3 weeks and measured after 60 mins by truScan photo beam activity system analysis; format: functional, organism-based; in short: as §1
[26] = test system: Mus musculus; assay: Effect on behavioral phenotype in 8 weeks old MitoPark mouse assessed as rearing behavior at 30 mg/kg/day administered for 3 weeks and measured after 60 mins; format: functional, organism-based; in short: as §1
[27] = Unbound plasma concentration in C57Bl/6 mouse administered for 11 days and measured after 24 hrs; format: ADME, cell-free; settings: 264 h, time 11 day; in short: as §5

In the case of `C[C@@H]1CN(c2cc(-c3n[nH]c4ccc(OC5(C)CC5)cc34)ncn2)C[C@H](C)O1` [MLi-2], the Activity [1] is reported as “Active”, the Activity [2] is reported as 267.6 ng/g and the “Drug uptake(free)” value [3] is reported as 0.6 nM. The MRT [4] was 2.7 h, the IC50 [5] was 225 nM and the Activity [6] was 323.7 ng/g. For the same compound, the “Drug uptake(free)” value [7] was 272.9 nM, the inhibition [8] was “Dose-Dependent Effect” and the IC50 [9] was 244 nM. For the same compound, the inhibition [10] was “Active”, the Activity [11] was “inactive” and the inhibition [12] was “inactive”. For the same compound, the Activity [13] was 1114 ng/g, the bioavailability [14] was 45% and the Activity [15] was 8966 ng/g. The Activity [16] was “inactive”, the “Drug uptake(free)” value [17] was 91.8 nM and the “Drug uptake(free)” value [18] was 2.4 nM. The AUC at 8 h [19] was 0.664 µM·h, the Activity [20] was “Active” and the MRT [21] was 11 h. The inhibition [22] was “Active”, the “Drug uptake(free)” value [23] was “Active” and the IC50 [24] was 3800 nM. For the same compound, the Activity [25] was “Active”, the Activity [26] was “Active” and the “Drug uptake(free)” value [27] was “Active”.
